Assay results as given in ChEMBL document CHEMBL4020802, “Fused bi-heteroaryl substituted hydantoin compounds as TACE inhibitors” (Bioorg Med Chem Lett, 2017).

Key:
[1] = test system: Blood; test: Antiinflammatory activity in human whole blood assessed as inhibition of LPS-induced TNF-alpha release preincubated for 1 hr followed by LPS addition after 3.5 hrs by ELISA method; assay type: functional
[2] = target: Disintegrin and metalloproteinase domain-containing protein 17 (Homo sapiens, UniProt P78536); test: Inhibition of catalytic domain TACE (unknown origin) by FRET assay
Sequence of Disintegrin and metalloproteinase domain-containing protein 17 (P78536 whole entry, the tested form may be a part): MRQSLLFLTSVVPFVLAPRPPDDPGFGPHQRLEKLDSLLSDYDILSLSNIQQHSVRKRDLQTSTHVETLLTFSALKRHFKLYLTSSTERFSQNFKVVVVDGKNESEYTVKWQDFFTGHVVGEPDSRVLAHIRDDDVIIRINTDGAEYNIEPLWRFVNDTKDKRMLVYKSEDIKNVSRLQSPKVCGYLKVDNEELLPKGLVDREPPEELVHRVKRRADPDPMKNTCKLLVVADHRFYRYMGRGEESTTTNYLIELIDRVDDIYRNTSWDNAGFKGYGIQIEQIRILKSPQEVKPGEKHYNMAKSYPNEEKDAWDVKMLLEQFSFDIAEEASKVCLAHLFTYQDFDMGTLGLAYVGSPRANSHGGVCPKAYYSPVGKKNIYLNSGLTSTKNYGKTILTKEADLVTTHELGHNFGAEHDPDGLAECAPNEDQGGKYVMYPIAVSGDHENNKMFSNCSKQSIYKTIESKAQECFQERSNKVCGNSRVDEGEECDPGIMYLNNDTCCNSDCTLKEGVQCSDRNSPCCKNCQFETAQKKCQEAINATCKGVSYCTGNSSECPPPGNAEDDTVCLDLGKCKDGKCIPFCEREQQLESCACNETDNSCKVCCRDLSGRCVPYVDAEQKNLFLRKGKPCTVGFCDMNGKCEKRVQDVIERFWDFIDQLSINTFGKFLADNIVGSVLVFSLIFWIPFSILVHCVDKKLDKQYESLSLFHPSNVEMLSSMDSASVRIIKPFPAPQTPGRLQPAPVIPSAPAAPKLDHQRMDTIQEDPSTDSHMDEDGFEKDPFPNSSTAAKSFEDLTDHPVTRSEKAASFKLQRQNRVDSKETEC

[3] = AUC in rat; assay type: ADME; set-up: concentration or dose not given beside the values; conditions: in vivo
[4] = Oral bioavailability in rat at 10 mg/kg; assay type: ADME, organism-based; conditions: in vivo
How it was run: (§1)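 Oral dosing of rats, dogs and monkeys, with compounds given as Na+ or HCl salts in a 0.4% HPMC formulation. Doses were 10 mg/kg in rat, 2 or 3 mg/kg in dog, and 3 or 10 mg/kg in monkey. Plasma exposure was reported as AUC in µM·h, and oral bioavailability as F%.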

[5] = AUC in monkey at 3 mg/kg, po; assay type: ADME, organism-based, Macaca mulatta; conditions: rhesus monkey, in vivo; how it was run: as §1
[6] = AUC in rat at 10 mg/kg, po; assay type: ADME, organism-based; conditions: in vivo; how it was run: as §1
[7] = AUC in dog at 2 mg/kg, po; assay type: ADME, organism-based, Canis lupus familiaris; conditions: in vivo; how it was run: as §1
[8] = Oral bioavailability in monkey at 3 mg/kg; assay type: ADME, organism-based, Macaca mulatta; conditions: rhesus monkey, in vivo; how it was run: as §1
[9] = target: Matrix metalloproteinase-9 (Homo sapiens, UniProt P14780); test: Inhibition of MMP9 (unknown origin)
Sequence of Matrix metalloproteinase-9 (P14780 whole entry): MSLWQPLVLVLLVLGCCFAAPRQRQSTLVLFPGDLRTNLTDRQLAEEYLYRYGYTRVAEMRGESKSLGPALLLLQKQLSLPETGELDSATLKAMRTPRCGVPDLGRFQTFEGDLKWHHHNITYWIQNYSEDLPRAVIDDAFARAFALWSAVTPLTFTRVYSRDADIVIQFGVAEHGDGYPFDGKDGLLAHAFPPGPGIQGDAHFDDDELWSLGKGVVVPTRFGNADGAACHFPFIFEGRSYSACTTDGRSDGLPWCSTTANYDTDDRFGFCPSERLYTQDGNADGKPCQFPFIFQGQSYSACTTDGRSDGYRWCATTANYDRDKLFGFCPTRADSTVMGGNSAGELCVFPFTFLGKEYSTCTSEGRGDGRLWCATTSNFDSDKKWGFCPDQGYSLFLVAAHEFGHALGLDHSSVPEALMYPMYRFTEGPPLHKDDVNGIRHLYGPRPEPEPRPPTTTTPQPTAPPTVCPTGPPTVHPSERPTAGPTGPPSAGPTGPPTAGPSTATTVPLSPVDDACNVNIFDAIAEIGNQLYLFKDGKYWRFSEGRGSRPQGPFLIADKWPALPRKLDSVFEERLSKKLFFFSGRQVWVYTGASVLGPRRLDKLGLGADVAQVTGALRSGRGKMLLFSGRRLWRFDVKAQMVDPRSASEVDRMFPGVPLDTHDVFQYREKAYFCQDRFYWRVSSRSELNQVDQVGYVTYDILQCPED

[10] = Clearance in dog at 0.5 mg/kg, iv; assay type: ADME, organism-based, Canis lupus familiaris; conditions: in vivo
[11] = AUC in dog at 3 mg/kg, po; assay type: ADME, organism-based, Canis lupus familiaris; conditions: in vivo; how it was run: as §1
[12] = target: Stromelysin-1 (Homo sapiens, UniProt P08254); test: Inhibition of MMP3 (unknown origin)
Sequence of Stromelysin-1 (P08254 whole entry): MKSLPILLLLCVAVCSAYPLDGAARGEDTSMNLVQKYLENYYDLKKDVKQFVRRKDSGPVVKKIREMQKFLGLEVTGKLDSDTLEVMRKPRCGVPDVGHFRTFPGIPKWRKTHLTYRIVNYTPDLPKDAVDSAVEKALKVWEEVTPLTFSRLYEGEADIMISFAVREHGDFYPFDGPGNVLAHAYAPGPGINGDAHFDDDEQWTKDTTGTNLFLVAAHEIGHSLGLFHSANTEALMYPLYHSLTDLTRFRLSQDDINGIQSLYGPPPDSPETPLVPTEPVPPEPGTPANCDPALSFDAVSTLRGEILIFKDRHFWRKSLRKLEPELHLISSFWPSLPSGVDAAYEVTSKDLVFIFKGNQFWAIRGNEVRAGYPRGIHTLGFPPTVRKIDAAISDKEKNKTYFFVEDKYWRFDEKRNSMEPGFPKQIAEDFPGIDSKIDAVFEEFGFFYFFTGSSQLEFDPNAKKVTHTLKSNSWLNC

[13] = Permeability from apical side to basolateral side in human Caco2 cells; assay type: ADME, cell-based; conditions: Caco-2, read-out: permeability
[14] = Clearance in monkey at 1 mg/kg, iv; assay type: ADME, organism-based, Macaca mulatta; conditions: rhesus monkey, in vivo
[15] = target: T1, Matrilysin (Homo sapiens, UniProt P09237); test: Inhibition of MMP7 (unknown origin)
T1 sequence (P09237 whole entry): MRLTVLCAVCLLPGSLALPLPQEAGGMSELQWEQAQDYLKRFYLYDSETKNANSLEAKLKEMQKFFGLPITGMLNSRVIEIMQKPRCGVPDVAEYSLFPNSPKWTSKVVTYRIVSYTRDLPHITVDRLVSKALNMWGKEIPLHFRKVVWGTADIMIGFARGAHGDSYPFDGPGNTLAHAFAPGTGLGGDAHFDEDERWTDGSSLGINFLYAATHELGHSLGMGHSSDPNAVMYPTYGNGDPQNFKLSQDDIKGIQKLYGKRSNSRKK

[16] = target: Collagenase 3 (Homo sapiens, UniProt P45452); test: Inhibition of MMP13 (unknown origin)
[17] = Clearance in rat at 3 mg/kg, iv; assay type: ADME, organism-based; conditions: in vivo
[18] = target: T2, Interstitial collagenase (Homo sapiens, UniProt P03956); test: Inhibition of MMP1 (unknown origin)
T2 sequence (P03956 whole entry): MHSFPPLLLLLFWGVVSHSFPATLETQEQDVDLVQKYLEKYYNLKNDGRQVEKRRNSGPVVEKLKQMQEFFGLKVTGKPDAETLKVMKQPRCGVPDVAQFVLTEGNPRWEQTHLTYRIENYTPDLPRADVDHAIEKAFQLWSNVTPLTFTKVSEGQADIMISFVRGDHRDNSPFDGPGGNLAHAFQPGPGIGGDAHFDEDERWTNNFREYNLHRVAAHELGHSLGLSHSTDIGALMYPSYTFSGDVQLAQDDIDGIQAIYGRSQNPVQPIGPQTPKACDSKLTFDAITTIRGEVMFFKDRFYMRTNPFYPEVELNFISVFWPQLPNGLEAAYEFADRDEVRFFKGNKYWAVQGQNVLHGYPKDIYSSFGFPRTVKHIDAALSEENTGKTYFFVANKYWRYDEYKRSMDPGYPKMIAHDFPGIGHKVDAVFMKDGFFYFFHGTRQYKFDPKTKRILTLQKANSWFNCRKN

[19] = target: T3, Disintegrin and metalloproteinase domain-containing protein 10 (Homo sapiens, UniProt O14672); test: Inhibition of ADAM10 (unknown origin)
T3 sequence (O14672 whole entry): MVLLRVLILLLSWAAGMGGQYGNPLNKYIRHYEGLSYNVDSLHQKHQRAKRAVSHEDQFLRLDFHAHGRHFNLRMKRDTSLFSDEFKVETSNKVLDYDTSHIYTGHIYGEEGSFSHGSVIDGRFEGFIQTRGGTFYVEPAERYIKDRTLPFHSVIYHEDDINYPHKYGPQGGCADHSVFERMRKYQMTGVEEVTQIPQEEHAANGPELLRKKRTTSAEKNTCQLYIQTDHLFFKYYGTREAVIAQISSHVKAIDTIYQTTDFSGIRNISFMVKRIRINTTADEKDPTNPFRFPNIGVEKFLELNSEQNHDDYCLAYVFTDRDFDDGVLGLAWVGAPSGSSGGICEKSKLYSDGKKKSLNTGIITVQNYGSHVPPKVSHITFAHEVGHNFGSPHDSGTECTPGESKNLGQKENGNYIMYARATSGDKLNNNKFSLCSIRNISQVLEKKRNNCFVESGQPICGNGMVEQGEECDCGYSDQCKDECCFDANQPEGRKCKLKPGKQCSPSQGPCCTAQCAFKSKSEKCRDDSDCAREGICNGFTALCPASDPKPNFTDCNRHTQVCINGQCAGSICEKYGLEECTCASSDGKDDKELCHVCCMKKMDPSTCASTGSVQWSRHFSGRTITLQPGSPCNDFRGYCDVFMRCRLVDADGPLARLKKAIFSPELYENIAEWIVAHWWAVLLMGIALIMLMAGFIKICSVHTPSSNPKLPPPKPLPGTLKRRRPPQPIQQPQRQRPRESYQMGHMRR

[20] = Oral bioavailability in dog at 3 mg/kg; assay type: ADME, organism-based, Canis lupus familiaris; conditions: in vivo; how it was run: as §1
[21] = target: Matrix metalloproteinase-14 (Homo sapiens, UniProt P50281); test: Inhibition of MMP14 (unknown origin)
[22] = target: 72 kDa type IV collagenase (Homo sapiens, UniProt P08253); test: Inhibition of MMP2 (unknown origin)
Sequence of 72 kDa type IV collagenase (P08253 whole entry): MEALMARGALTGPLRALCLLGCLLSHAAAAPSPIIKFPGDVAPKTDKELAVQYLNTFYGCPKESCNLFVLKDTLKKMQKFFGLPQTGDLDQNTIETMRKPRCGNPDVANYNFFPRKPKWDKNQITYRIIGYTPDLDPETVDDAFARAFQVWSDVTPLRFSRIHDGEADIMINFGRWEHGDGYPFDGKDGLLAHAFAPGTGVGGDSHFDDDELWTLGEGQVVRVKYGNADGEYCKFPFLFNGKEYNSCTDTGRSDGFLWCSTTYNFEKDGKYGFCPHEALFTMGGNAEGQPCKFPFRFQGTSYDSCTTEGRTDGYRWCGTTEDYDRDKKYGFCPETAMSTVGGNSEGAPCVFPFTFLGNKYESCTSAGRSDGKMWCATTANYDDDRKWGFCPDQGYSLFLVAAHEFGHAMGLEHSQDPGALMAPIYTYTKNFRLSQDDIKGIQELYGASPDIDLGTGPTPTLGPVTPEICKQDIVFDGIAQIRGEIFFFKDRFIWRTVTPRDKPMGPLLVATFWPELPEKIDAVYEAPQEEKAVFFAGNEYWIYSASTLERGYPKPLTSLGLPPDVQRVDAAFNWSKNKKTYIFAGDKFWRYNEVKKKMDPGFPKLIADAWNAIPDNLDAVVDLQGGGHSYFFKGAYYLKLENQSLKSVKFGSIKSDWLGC

[23] = Oral bioavailability in monkey at 10 mg/kg; assay type: ADME, organism-based, Macaca mulatta; conditions: rhesus monkey, in vivo; how it was run: as §1
[24] = AUC in monkey at 10 mg/kg, po; assay type: ADME, organism-based, Macaca mulatta; conditions: rhesus monkey, in vivo; how it was run: as §1

SMILES	IC50 [1] [nM]	Ki [2] [nM]	AUC [3] [µM·h]	other results
COc1ccc2c(c1)C(=O)N(C[C@@]1(c3cn4ccccc4n3)NC(=O)NC1=O)C2	1480	1.4	–	–
COc1ccc2c(c1F)C(=O)N(C[C@@]1(c3cc4nc(N5CCC(N(C)C)CC5)ccc4o3)NC(=O)NC1=O)C2	76	–	0.04	–
COc1ccc2c(c1)C(=O)N(C[C@@]1(c3cc4cncc(C)c4o3)NC(=O)NC1=O)C2	760	0.5	8.7	–
COc1ccc2c(c1)C(=O)N(C[C@@]1(c3cc4c(C#N)nccc4o3)NC(=O)NC1=O)C2	1240	0.7	0.5	–
COc1ccc2c(c1F)C(=O)N(C[C@@]1(c3cc4nc(N5CC(=O)NC5=O)c(F)cc4o3)NC(=O)NC1=O)C2	–	0.4	3.2	–
COc1ccc2c(c1F)C(=O)N(C[C@@]1(c3cc4cnc(C)cc4o3)NC(=O)NC1=O)C2	210	0.4	26.3	bioavailability [4]: 11%; AUC [5]: 1.5 µM·h; AUC [6]: 13.4 µM·h; AUC [7]: 13.5 µM·h
COc1ccc2c(c1F)C(=O)N(C[C@@]1(c3cc4nc(N5CCNC(=O)C5)ccc4o3)NC(=O)NC1=O)C2	–	0.6	0.1	–
COc1ccc2c(c1)C(=O)N(C[C@@]1(c3cc4c(O)nccc4o3)NC(=O)NC1=O)C2	250	0.2	–	–
COc1ccc2c(c1)C(=O)N(C[C@@]1(c3cc4c(C(F)(F)F)nccc4o3)NC(=O)NC1=O)C2	1070	0.4	–	–
COc1ccc2c(c1)C(=O)N(C[C@@]1(c3cc4cnccc4o3)NC(=O)NC1=O)C2	270	0.7	13	bioavailability [8]: 19%; bioavailability [4]: 58%; IC50 [9]: 1760 nM; AUC [5]: 10 µM·h; clearance [10]: 3 mL/min/kg; AUC [11]: 52 µM·h; IC50 [12]: 5500 nM; Papp A→B [13]: 1.5 ×10⁻⁶ cm/s; clearance [14]: 7 mL/min/kg; AUC [6]: 11 µM·h; IC50 [15]: > 40000 nM; IC50 [16]: 684 nM; clearance [17]: 23 mL/min/kg; IC50 [18]: 4710 nM; Ki [19]: 144 nM; bioavailability [20]: 98%; IC50 [21]: 239 nM; IC50 [22]: 533 nM
COc1ccc2c(c1)C(=O)N(C[C@@]1(c3cc4c(N5CCNCC5)nccc4o3)NC(=O)NC1=O)C2	230	2.5	–	–
COc1ccc2c(c1)C(=O)N(C[C@@]1(c3cc4nc(N)ccc4o3)NC(=O)NC1=O)C2	187	0.5	0.4	–
COc1ccc2c(c1)C(=O)N(C[C@@]1(c3cc4cncnc4o3)NC(=O)NC1=O)C2	770	1.6	2.2	–
COc1ccc2c(c1)C(=O)N(C[C@@]1(c3cc4ncccc4o3)NC(=O)NC1=O)C2	290	0.5	27	bioavailability [4]: 35%; clearance [10]: 3 mL/min/kg; AUC [11]: 41 µM·h; bioavailability [23]: 46%; Papp A→B [13]: 1.2 ×10⁻⁶ cm/s; clearance [14]: 11 mL/min/kg; AUC [6]: 10 µM·h; AUC [24]: 22 µM·h; clearance [17]: 15 mL/min/kg; bioavailability [20]: 82%
COc1ccc2c(c1)C(=O)N(C[C@@]1(c3cn4cccnc4n3)NC(=O)NC1=O)C2	710	1.9	3.2	–
COc1ccc2c(c1)C(=O)N(C[C@@]1(c3cc4cncc(F)c4o3)NC(=O)NC1=O)C2	1090	2	2.7	–
COc1ccc2c(c1)C(=O)N(C[C@@]1(c3cc4nc(N(c5cn[nH]c5)C5CCN(C)CC5)ccc4o3)NC(=O)NC1=O)C2	–	1	0.06	Papp A→B [13]: 0.1 ×10⁻⁶ cm/s

SMILES	IC50 [1] [nM]	Ki [2] [nM]	AUC [3] [µM·h]	other results
COc1ccc2c(c1)C(=O)N(C[C@@]1(c3cc4nc(-c5cn[nH]c5)ccc4o3)NC(=O)NC1=O)C2	99	0.5	0.1	–
COc1ccc2c(c1)C(=O)N(C[C@@]1(c3cc4cnc(C(F)(F)F)cc4o3)NC(=O)NC1=O)C2	1620	0.5	19.3	–
COc1ccc2c(c1)C(=O)N(C[C@@]1(c3cc4c(-c5cn[nH]c5)nccc4o3)NC(=O)NC1=O)C2	150	0.2	–	–
COc1ccc2c(c1F)C(=O)N(C[C@@]1(c3cc4nc(C)c(-c5ccc(N)nc5)cc4o3)NC(=O)NC1=O)C2	308	–	–	–
COc1ccc2c(c1)C(=O)N(C[C@@]1(c3cc4cnc(N5CCNC5=O)cc4o3)NC(=O)NC1=O)C2	210	1.8	1.2	–
COc1ccc2c(c1)C(=O)N(C[C@@]1(c3cc4ccccc4o3)NC(=O)NC1=O)C2	2310	0.3	0.2	–
COc1ccc2c(c1)C(=O)N(C[C@@]1(c3cn4ccsc4n3)NC(=O)NC1=O)C2	540	1.3	2.2	–
COc1ccc2c(c1)C(=O)N(C[C@@]1(c3cc4c(C)nc(C)cc4o3)NC(=O)NC1=O)C2	680	0.5	4.2	–
COc1ccc2c(c1)C(=O)N(C[C@@]1(C#Cc3cccnc3)NC(=O)NC1=O)C2	–	–	–	Papp A→B [13]: 1.6 ×10⁻⁶ cm/s
CNC(=O)c1cnc2cc([C@]3(CN4Cc5ccc(OC)cc5C4=O)NC(=O)NC3=O)oc2c1	–	0.9	–	–
COc1ccc2c(c1)C(=O)N(C[C@@]1(c3cc4nc(N(c5cn[nH]c5)C5CCNCC5)ccc4o3)NC(=O)NC1=O)C2	93	0.4	–	Papp A→B [13]: 0.22 ×10⁻⁶ cm/s
COc1ccc2c(c1)C(=O)N(C[C@@]1(c3cc4cccnc4o3)NC(=O)NC1=O)C2	590	0.7	34	–
COc1ccc2c(c1)C(=O)N(C[C@@]1(c3cc4cnc(C)cc4o3)NC(=O)NC1=O)C2	350	0.4	19.1	Papp A→B [13]: 2.05 ×10⁻⁶ cm/s
COc1ccc2c(c1)C(=O)N(C[C@@]1(c3cc4ncccc4[nH]3)NC(=O)NC1=O)C2	2970	3.6	–	–
COc1ccc2c(c1)C(=O)N(C[C@@]1(c3cc4cncc(N)c4o3)NC(=O)NC1=O)C2	310	0.4	0.1	–
COc1ccc2c(c1)C(=O)N(C[C@@]1(c3cc4nc(-n5cccn5)ccc4o3)NC(=O)NC1=O)C2	1370	0.4	21	–
